In ChEMBL document CHEMBL1158335, “Synthesis and evaluation of some new benzimidazole derivatives as potential antimicrobial agents” (2009):
In brackets after ≈: the same amount, converted by molar mass. Activity calls are given as the source filed them. The rule behind the calls is not given here.

How the values were obtained:
Escherichia coli [1] = assay: Antibacterial activity against Escherichia coli ATCC 25922 at 10 ug/ml after 24 hrs; format: functional, organism-based
Method in brief: (§1)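 Organisms grown overnight at 37 °C in buffered glucose broth. A loopful (5 mm diameter) was added to buffered glucose broth containing the test compound and incubated at 37 °C for 24 h. Growth was scored against the untreated control as total inhibition, poor, medium or confluent growth.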

Bacillus subtilis [2] = assay: Antibacterial activity against Bacillus subtilis MTCC 121 after 24 hrs; format: functional
Escherichia coli [3] = assay: Antibacterial activity against Escherichia coli ATCC 25922 at 200 ug/ml after 24 hrs; format: functional, organism-based; method in brief: as §1
Bacillus subtilis [4] = assay: Antibacterial activity against Bacillus subtilis MTCC 121 at 200 ug/ml after 24 hrs; format: functional, organism-based; method in brief: as §1
Escherichia coli [5] = assay: Antibacterial activity against Escherichia coli ATCC 25922 at 500 ug/ml after 24 hrs; format: functional, organism-based; method in brief: as §1
Escherichia coli [6] = assay: Antibacterial activity against Escherichia coli ATCC 25922 at 100 ug/ml after 24 hrs; format: functional, organism-based; method in brief: as §1
Bacillus subtilis [7] = assay: Antibacterial activity against Bacillus subtilis MTCC 121 at 10 ug/ml after 24 hrs; format: functional, organism-based; method in brief: as §1
Bacillus subtilis [8] = assay: Antibacterial activity against Bacillus subtilis MTCC 121 at 1 ug/ml after 24 hrs; format: functional, organism-based; method in brief: as §1
Bacillus subtilis [9] = assay: Antibacterial activity against Bacillus subtilis MTCC 121 at 500 ug/ml after 24 hrs; format: functional, organism-based; method in brief: as §1
Escherichia coli [10] = assay: Antibacterial activity against Escherichia coli ATCC 25922 at 1 ug/ml after 24 hrs; format: functional, organism-based; method in brief: as §1
Aspergillus flavus = assay: Antifungal activity against Aspergillus flavus AIIMS isolate at 30 ug/ml by cup-plate agar diffusion method; format: functional; details: for zone of inhibition at 30 µg/mL: read-out: DIZ
Method in brief: (§2)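 Cup-plate agar diffusion assay against the fungal strains, with amphotericin B as the reference standard.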

Candida albicans = assay: Antifungal activity against Candida albicans MTCC 1637 at 30 ug/ml by cup-plate agar diffusion method; format: functional; details: for zone of inhibition at 30 µg/mL: read-out: DIZ; method in brief: as §2
Escherichia coli [11] = assay: Antibacterial activity against Escherichia coli ATCC 25922 after 24 hrs; format: functional
Aspergillus niger = assay: Antifungal activity against Aspergillus niger AIIMS isolate at 30 ug/ml by cup-plate agar diffusion method; format: functional; details: for zone of inhibition at 30 µg/mL: read-out: DIZ; method in brief: as §2
Bacillus subtilis [12] = assay: Antibacterial activity against Bacillus subtilis MTCC 121 at 100 ug/ml after 24 hrs; format: functional, organism-based; method in brief: as §1

| Structure (SMILES) | inhibition (Escherichia coli [1]) | inhibition (Escherichia coli [3]) | inhibition (Bacillus subtilis [4]) | inhibition (Escherichia coli [5]) | inhibition (Escherichia coli [6]) | inhibition (Bacillus subtilis [7]) | inhibition (Bacillus subtilis [8]) | inhibition (Escherichia coli [10]) | zone of inhibition at 30 µg/mL (Aspergillus flavus) | zone of inhibition at 30 µg/mL (Candida albicans) | zone of inhibition at 30 µg/mL (Aspergillus niger) | inhibition (Bacillus subtilis [12]) | MIC (Bacillus subtilis [2]; MTCC 121, 24 h) | inhibition (Bacillus subtilis [9]) | MIC (Escherichia coli [11]; ATCC 25922, 24 h) | further results |
| --- | --- | --- | --- | --- | --- | --- | --- | --- | --- | --- | --- | --- | --- | --- | --- | --- |
| Cc1nc2ccccc2n1Cc1nnc(/N=C/c2cccc(O)c2)s1 | inactive | inactive | inactive | inactive | inactive | inactive | inactive | inactive | 10 mm | 22 mm | 10 mm | inactive | – | – | – | MIC (Bacillus subtilis [2]): inactive; Activity (Bacillus subtilis [9]): inactive; MIC (Escherichia coli [11]): inactive |
| C[C@@H]1[C@H](O)[C@@H](C)/C=C/C=C/C=C/C=C/C=C/C=C/C=C/[C@H](O[C@@H]2O[C@H](C)[C@@H](O)[C@H](N)[C@@H]2O)C[C@@H]2O[C@](O)(C[C@@H](O)C[C@@H](O)[C@H](O)CC[C@@H](O)C[C@@H](O)CC(=O)O[C@H]1C)C[C@H](O)[C@H]2C(=O)O [AMPHOTERICIN B] | – | – | – | – | – | – | – | – | 22 mm | 22 mm | 22 mm | – | – | – | – | – |
| Cc1nc2ccccc2n1Cc1nnc(N2C(=O)C(Cl)C2c2ccccc2)s1 (configuration not stated) | inactive | – | Active | Active | – | inactive | inactive | inactive | 16 mm | 16 mm | 10 mm | – | 200 µg/mL (≈ 488 µM) | Active | 500 µg/mL (≈ 1220 µM) | – |
| COc1ccc(/C=N/c2nnc(Cn3c(C)nc4ccccc43)s2)cc1 | inactive | Active | Active | Active | – | – | inactive | inactive | 16 mm | 10 mm | 16 mm | Active | 100 µg/mL (≈ 275 µM) | Active | 200 µg/mL (≈ 550 µM) | – |
| COc1ccc(C2C(Cl)C(=O)N2c2nnc(Cn3c(C)nc4ccccc43)s2)cc1 (configuration not stated) | – | Active | Active | Active | – | – | inactive | inactive | < 10 mm | 10 mm | < 10 mm | – | 200 µg/mL (≈ 455 µM) | Active | 200 µg/mL (≈ 455 µM) | – |
| Cc1nc2ccccc2n1Cc1nnc(/N=C/c2ccc(O)cc2)s1 | – | Active | Active | Active | – | – | inactive | inactive | 16 mm | 16 mm | 16 mm | – | 200 µg/mL (≈ 572 µM) | Active | 200 µg/mL (≈ 572 µM) | – |
| Cc1nc2ccccc2n1Cc1nnc(/N=C/c2ccc(N)cc2)s1 | – | Active | Active | Active | – | – | inactive | inactive | 10 mm | 16 mm | 22 mm | Active | 100 µg/mL (≈ 287 µM) | Active | 200 µg/mL (≈ 574 µM) | – |
| Cc1nc2ccccc2n1Cc1nnc(/N=C/c2ccccc2O)s1 | inactive | Active | Active | Active | – | – | inactive | inactive | – | – | – | Active | 100 µg/mL (≈ 286 µM) | Active | 200 µg/mL (≈ 572 µM) | diameter of the inhibition zone (DIZ) (Aspergillus flavus): inactive; diameter of the inhibition zone (DIZ) (Candida albicans): inactive; diameter of the inhibition zone (DIZ) (Aspergillus niger): inactive |
| Cc1nc2ccccc2n1Cc1nnc(N2C(=O)C(Cl)C2c2ccccc2Cl)s1 (configuration not stated) | – | Active | Active | Active | Active | inactive | inactive | inactive | – | – | – | – | 200 µg/mL (≈ 450 µM) | Active | 100 µg/mL (≈ 225 µM) | diameter of the inhibition zone (DIZ) (Aspergillus flavus): inactive; diameter of the inhibition zone (DIZ) (Candida albicans): inactive; diameter of the inhibition zone (DIZ) (Aspergillus niger): inactive |
| Cc1nc2ccccc2n1Cc1nnc(N2C(=O)C(Cl)C2c2ccccc2O)s1 (configuration not stated) | – | Active | Active | Active | – | – | – | inactive | 10 mm | 10 mm | 16 mm | Active | 100 µg/mL (≈ 235 µM) | Active | 200 µg/mL (≈ 470 µM) | – |
| Cc1nc2ccccc2n1Cc1nnc(N2C(=O)C(Cl)C2c2cccc(O)c2)s1 (configuration not stated) | – | – | Active | Active | – | – | inactive | inactive | – | – | – | – | 200 µg/mL (≈ 470 µM) | Active | 500 µg/mL (≈ 1170 µM) | diameter of the inhibition zone (DIZ) (Aspergillus flavus): inactive; diameter of the inhibition zone (DIZ) (Candida albicans): inactive; diameter of the inhibition zone (DIZ) (Aspergillus niger): inactive |
| CC1(C)S[C@@H]2[C@H](NC(=O)[C@H](N)c3ccccc3)C(=O)N2[C@H]1C(=O)O [AMPICILLIN] | Active | Active | Active | Active | Active | Active | – | – | – | – | – | Active | 10 µg/mL (≈ 28.6 µM) | Active | 10 µg/mL (≈ 28.6 µM) | – |
| Cc1ccccc1/C=N/c1nnc(Cn2c(C)nc3ccccc32)s1 | – | Active | Active | Active | Active | inactive | inactive | inactive | < 10 mm | 10 mm | 10 mm | – | 200 µg/mL (≈ 576 µM) | Active | 100 µg/mL (≈ 288 µM) | – |
| Cc1nc2ccccc2n1Cc1nnc(/N=C/c2ccccc2Cl)s1 | – | Active | Active | Active | Active | – | inactive | inactive | – | – | – | Active | 100 µg/mL (≈ 272 µM) | Active | 100 µg/mL (≈ 272 µM) | diameter of the inhibition zone (DIZ) (Aspergillus flavus): inactive; diameter of the inhibition zone (DIZ) (Candida albicans): inactive; diameter of the inhibition zone (DIZ) (Aspergillus niger): inactive |
| Cc1ccc(C2C(Cl)C(=O)N2c2nnc(Cn3c(C)nc4ccccc43)s2)cc1 (configuration not stated) | – | – | – | Active | – | inactive | inactive | inactive | 16 mm | < 10 mm | 10 mm | – | 500 µg/mL (≈ 1180 µM) | Active | 500 µg/mL (≈ 1180 µM) | – |
| Cc1nc2ccccc2n1Cc1nnc(N2C(=O)C(Cl)C2c2ccc(N)cc2)s1 (configuration not stated) | – | Active | Active | Active | – | – | – | inactive | 10 mm | 16 mm | 10 mm | Active | 100 µg/mL (≈ 235 µM) | Active | 200 µg/mL (≈ 471 µM) | – |
| Cc1nc2ccccc2n1Cc1nnc(/N=C/c2ccccc2)s1 | – | Active | Active | Active | – | – | inactive | inactive | 22 mm | 16 mm | 22 mm | Active | 100 µg/mL (≈ 300 µM) | Active | 200 µg/mL (≈ 600 µM) | – |
| Cc1nc2ccccc2n1Cc1nnc(/N=C/c2ccc(Br)cc2)s1 | inactive | – | – | Active | – | inactive | inactive | inactive | – | – | – | – | 500 µg/mL (≈ 1210 µM) | Active | 500 µg/mL (≈ 1210 µM) | diameter of the inhibition zone (DIZ) (Aspergillus flavus): inactive; diameter of the inhibition zone (DIZ) (Candida albicans): inactive; diameter of the inhibition zone (DIZ) (Aspergillus niger): inactive |
| Cc1ccccc1C1C(Cl)C(=O)N1c1nnc(Cn2c(C)nc3ccccc32)s1 (configuration not stated) | – | Active | Active | Active | Active | – | inactive | inactive | < 10 mm | 10 mm | 16 mm | Active | 100 µg/mL (≈ 236 µM) | Active | 100 µg/mL (≈ 236 µM) | – |
| Cc1nc2ccccc2n1Cc1nnc(N2C(=O)C(Cl)C2c2ccc(O)cc2)s1 (configuration not stated) | inactive | – | Active | Active | – | – | – | inactive | 16 mm | 16 mm | 16 mm | – | 200 µg/mL (≈ 470 µM) | Active | 500 µg/mL (≈ 1170 µM) | – |
